In ChEMBL document CHEMBL3763071, “Selective Human Estrogen Receptor Partial Agonists (ShERPAs) for Tamoxifen-Resistant Breast Cancer” (J Med Chem, 2016):
Active and inactive are the calls of the source. No cut-off for these calls is given here.

Assays:
Estrogen receptor [1] = target: T1, Estrogen receptor (Homo sapiens, UniProt P03372); assay: Agonist activity at estrogen receptor alpha in human MCF7:WS8 cells after 18 hrs by dual luciferase reporter assay; assay type: cell-based
T1 sequence (P03372 whole entry): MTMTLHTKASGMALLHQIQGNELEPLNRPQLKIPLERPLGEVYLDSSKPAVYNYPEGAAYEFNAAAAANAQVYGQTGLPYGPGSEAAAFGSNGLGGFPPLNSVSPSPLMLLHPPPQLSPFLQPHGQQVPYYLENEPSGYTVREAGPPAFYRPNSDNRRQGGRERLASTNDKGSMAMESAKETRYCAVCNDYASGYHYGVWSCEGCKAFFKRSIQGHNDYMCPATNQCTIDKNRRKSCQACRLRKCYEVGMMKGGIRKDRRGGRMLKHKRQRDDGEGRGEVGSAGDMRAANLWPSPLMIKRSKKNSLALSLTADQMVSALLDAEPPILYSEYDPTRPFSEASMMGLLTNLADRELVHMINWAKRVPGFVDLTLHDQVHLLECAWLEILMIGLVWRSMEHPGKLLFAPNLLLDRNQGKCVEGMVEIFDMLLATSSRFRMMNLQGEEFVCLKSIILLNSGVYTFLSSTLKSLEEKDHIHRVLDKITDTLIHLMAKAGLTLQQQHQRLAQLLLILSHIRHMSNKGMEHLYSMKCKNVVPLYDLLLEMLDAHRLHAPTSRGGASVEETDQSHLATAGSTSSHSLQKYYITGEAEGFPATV

[2] = (§1) Antiproliferative activity against tamoxifen resistant human MCF7:5C cells assessed as inhibition of cell growth at 10 nM after 9 days by MTS assay; assay type: functional; conditions: 216 h
Outline: (§2)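 Tamoxifen-resistant MCF-7:5C cells (long-term estrogen-deprived MCF-7:ws8, phenol red-free RPMI with charcoal-dextran FBS) seeded 5000/well overnight, treated at 1, 10 or 100 nM with renewal every 3 days. […] Triplicates in at least three passages.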

[3] = (§3) Antiproliferative activity against tamoxifen resistant human MCF7:5C cells assessed as inhibition of cell growth at 100 nM after 9 days by MTS assay; assay type: functional; conditions: 216 h; outline: as §2
[4] = target: T2, Estrogen receptor (Homo sapiens) (UniProt P03372); assay: Partial agonist activity at biotinylated ERalpha LBD (unknown origin) assessed as inhibition of E2-induced SRC3 coactivator recruitment after 1 hr by TR-FRET assay
T2 sequence (whole entry): T1 sequence (P03372 whole entry)

[5] = (§4) Antiproliferative activity against tamoxifen resistant human MCF7:5C cells assessed as inhibition of cell growth at 1 nM after 9 days by MTS assay; assay type: functional; conditions: 216 h; outline: as §2
Estrogen receptor [6] = target: T1, Estrogen receptor; assay: Partial agonist activity at ERalpha in human MCF7:WS8 cells after 18 hrs by luciferase reporter gene assay; assay type: cell-based
Outline: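 MCF-7:ws8 cells kept in stripped medium 3 days, then transiently co-transfected (6 h) with 3×ERE-firefly luciferase and pRL-TK Renilla plasmids. […] EC50 and Emax derived; mean ± s.e.m. from at least three passages.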

[7] = target: T2, Estrogen receptor (Homo sapiens); assay: Antagonist activity at ERalpha in human MCF7:WS8 cells assessed as E2-induced ERE activation after 18 hrs by luciferase reporter gene assay; assay type: cell-based
Outline: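 ERE-luciferase reporter in MCF-7:ws8 cells held in stripped medium 3 days, co-transfected with 3×ERE (Xenopus vitellogenin A2)-firefly luciferase and pRL-TK Renilla plasmids for 6 h. […] Average of three passages.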

[8] = Cytotoxicity against human MCF7:WS8 cells at 0.1 to 1 uM after 3 days by MTT assay; assay type: cell-based; conditions: mcf7:ws8, 72 h
[9] = target: T2, Estrogen receptor (Homo sapiens); assay: Partial agonist activity at estrogen receptor alpha in human MCF7:WS8 cells at 100 nM after 6 hrs in presence of 100 nM GPR30 inhibitor G15 by luciferase reporter gene assay; assay type: cell-based
[10] = target: T2, Estrogen receptor (Homo sapiens); assay: Partial agonist activity at biotinylated ERalpha LBD (unknown origin) assessed as increase in SRC3 coactivator recruitment after 1 hr by TR-FRET assay
Outline: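 Biotinylated ERα LBD (1 nM) premixed with streptavidin-terbium (0.25 nM). Fluorescein-labelled SRC3 was titrated with ligand at 20 μM. Incubation ran 1 h at room temperature in the dark. Read-out was TR-FRET: excitation 340 nm, emission 495 and 520 nm, 100-μs delay. Background from parallel wells without LBD was subtracted, and signal was plotted against log SRC3.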

T47D:A18 = assay: Antitumor activity against tamoxifen resistant human T47D:A18 cells overexpressing PKC-alpha xenografted into BALB/c athymic mouse assessed as reduction in tumor size at 100 mg/kg administered via oral gavage daily measured upto 2 weeks; assay type: functional, organism-based
Outline: (§5)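 T47D:A18/PKCα xenografts established 12 weeks before dosing. Compound given orally at 100 mg/kg daily for 2 weeks in 0.1% Tween 80/10% PEG400/0.5% CMC, plus drinking water replaced by hydrogel suspension at 0.25 mg/mL. Tumor area (length/2 × width/2 × π) by calipers weekly; uteri excised and weighed at sacrifice (control n = 4, treated n = 6).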

MCF7:5C [11] = assay: as §4; assay type: functional; outline: as §2
Mus musculus = assay: Toxicity in BALB/c athymic mouse xenografted with tamoxifen-resistant human T47D:A18 cells overexpressing PKC-alpha assessed as uterine weight at 100 mg/kg administered via oral gavage daily; assay type: organism-based; conditions: in vivo; outline: as §5
MCF7:5C [12] = assay: as §1; assay type: functional; outline: as §2
MCF7:5C [13] = assay: as §3; assay type: functional; outline: as §2

Oc1ccc2c(-c3ccc(F)cc3)csc2c1
EC50 (Estrogen receptor [1]): Not Active

Oc1ccc(Oc2sc3cc(O)ccc3c2-c2ccc(F)cc2)cc1 [TTC-352]
inhibition at 0.01 µM [2]: 104%
inhibition at 0.1 µM [3]: 123%
EC50 (Estrogen receptor [1]; read-out: EC50): 0.8 nM
Activity [4]: Active
inhibition at 0.001 µM [5]: 50.6%
EC50 (Estrogen receptor [6]): 0.8 nM
inhibition [7]: Dose-dependent effect
Activity [8]: Non-toxic
Activity [9]: Active
Activity [10]: Active

Cc1ccc(C(=O)c2sc3cc(O)ccc3c2-c2ccc(F)cc2)cc1
inhibition at 0.01 µM [2]: 7.4%
inhibition at 0.1 µM [3]: 110%
EC50 (Estrogen receptor [1]; read-out: EC50): 717 nM
inhibition at 0.001 µM [5]: 13.3%
Activity [8]: Non-toxic

N#Cc1ccc(C(=O)c2sc3cc(O)ccc3c2-c2ccc(F)cc2)cc1
inhibition at 0.1 µM [3]: 64.2%
EC50 (Estrogen receptor [1]; read-out: EC50): 58.7 nM
inhibition at 0.001 µM [5]: 2%
Activity [8]: Non-toxic

O=C(c1ccc(C(F)(F)F)cc1)c1sc2cc(O)ccc2c1-c1ccc(F)cc1
inhibition at 0.01 µM [2]: 15.4%
inhibition at 0.1 µM [3]: 88.6%
Activity (T47D:A18): Active
EC50 (Estrogen receptor [1]; read-out: EC50): 5.2 nM
inhibition (MCF7:5C [11]): inactive
Activity [8]: Non-toxic
Activity (Mus musculus): Non-toxic

Oc1ccc2c(-c3ccc(F)cc3)c(Oc3ccc(F)c(F)c3)sc2c1
inhibition (MCF7:5C [12]): inactive
inhibition at 0.1 µM [3]: 84.6%
EC50 (Estrogen receptor [1]; read-out: EC50): 33.4 nM
inhibition (MCF7:5C [11]): inactive
Activity [8]: Non-toxic

C#Cc1ccc(C(=O)c2sc3cc(O)ccc3c2-c2ccc(F)cc2)cc1
inhibition at 0.01 µM [2]: 79.9%
inhibition at 0.1 µM [3]: 85.6%
Activity (T47D:A18): Active
EC50 (Estrogen receptor [1]; read-out: EC50): 5.3 nM
Activity [4]: Active
inhibition at 0.001 µM [5]: 31.4%
EC50 (Estrogen receptor [6]): 5.3 nM
inhibition [7]: Dose-dependent effect
Activity [8]: Non-toxic
Activity [10]: Active

O=C(c1ccc(F)cc1)c1sc2cc(O)ccc2c1-c1ccc(F)cc1
inhibition at 0.01 µM [2]: 32.4%
inhibition at 0.1 µM [3]: 131%
EC50 (Estrogen receptor [1]; read-out: EC50): 18.5 nM
inhibition (MCF7:5C [11]): inactive
Activity [8]: Non-toxic

O=C(c1sc2cc(O)ccc2c1-c1ccc(F)cc1)C1CC1
inhibition at 0.01 µM [2]: 79.6%
inhibition at 0.1 µM [3]: 146%
EC50 (Estrogen receptor [1]; read-out: EC50): 13.9 nM
inhibition (MCF7:5C [11]): inactive
Activity [8]: Non-toxic

CN(C)c1ccc(C(=O)c2sc3cc(O)ccc3c2-c2ccc(F)cc2)cc1
inhibition at 0.01 µM [2]: 15.1%
inhibition at 0.1 µM [3]: 111%
EC50 (Estrogen receptor [1]; read-out: EC50): 30.6 nM
inhibition at 0.001 µM [5]: 4.1%
Activity [8]: Non-toxic

Oc1ccc2c(-c3ccc(F)cc3)c(Oc3ccc(Cl)cc3)sc2c1
inhibition (MCF7:5C [12]): inactive
inhibition at 0.1 µM [3]: 30.7%
EC50 (Estrogen receptor [1]; read-out: EC50): 76.1 nM
inhibition (MCF7:5C [11]): inactive
EC50 (Estrogen receptor [6]): 76.1 nM
inhibition [7]: Dose-dependent effect
Activity [8]: Non-toxic

Oc1ccc(Oc2c(-c3ccc(F)cc3)sc3cc(O)ccc23)cc1
inhibition (MCF7:5C [12]): inactive
inhibition (MCF7:5C [13]): inactive
EC50 (Estrogen receptor [1]; read-out: EC50): 6.2 nM
inhibition (MCF7:5C [11]): inactive
Activity [8]: Non-toxic

O=C(c1sc2cc(O)ccc2c1-c1ccc(F)cc1)C1CCCCC1
inhibition at 0.01 µM [2]: 134%
inhibition at 0.1 µM [3]: 147%
EC50 (Estrogen receptor [1]; read-out: EC50): 1 nM
inhibition at 0.001 µM [5]: 21.4%
Activity [8]: Non-toxic

O=C(c1ccc(O)cc1)c1sc2cc(O)ccc2c1-c1ccc(F)cc1
inhibition at 0.01 µM [2]: 99.8%
inhibition at 0.1 µM [3]: 100%
EC50 (Estrogen receptor [1]; read-out: EC50): 0.2 nM
inhibition at 0.001 µM [5]: 95.4%
Activity [8]: Non-toxic

Oc1ccc2cc(-c3ccc(F)cc3)sc2c1
EC50 (Estrogen receptor [1]): Not Active

O=C(c1ccc(OCCN2CCCCC2)cc1)c1c(-c2ccc(O)cc2)sc2cc(O)ccc12 [RALOXIFENE]
inhibition (MCF7:5C [12]): inactive
inhibition (MCF7:5C [13]): inactive
inhibition (MCF7:5C [11]): inactive
Activity [8]: Non-toxic

O=C(c1ccc(C(F)(F)F)cc1)c1c(-c2ccc(Cl)cc2)sc2cc(O)ccc12
inhibition (MCF7:5C [12]): inactive
inhibition (MCF7:5C [13]): inactive
EC50 (Estrogen receptor [1]; read-out: EC50): 121 nM
inhibition (MCF7:5C [11]): inactive
Activity [8]: Non-toxic

O=C(c1ccc(C(F)(F)F)cc1)c1c(-c2ccc(F)cc2)sc2cc(O)ccc12
inhibition at 0.01 µM [2]: 69.7%
inhibition at 0.1 µM [3]: 108%
EC50 (Estrogen receptor [1]; read-out: EC50): 61.5 nM
inhibition at 0.001 µM [5]: 55.6%
Activity [8]: Non-toxic

Cc1ccc(C(=O)c2c(-c3ccc(O)cc3)sc3cc(O)ccc23)cc1
inhibition at 0.01 µM [2]: 60.2%
inhibition at 0.1 µM [3]: 109%
EC50 (Estrogen receptor [1]; read-out: EC50): 2.6 nM
inhibition at 0.001 µM [5]: 11.5%
Activity [8]: Non-toxic

CS(=O)(=O)c1ccc(C(=O)c2sc3cc(O)ccc3c2-c2ccc(F)cc2)cc1
inhibition (MCF7:5C [12]): inactive
inhibition at 0.1 µM [3]: 18.9%
EC50 (Estrogen receptor [1]; read-out: EC50): 436 nM
inhibition (MCF7:5C [11]): inactive
Activity [8]: Non-toxic

Oc1ccc2c(-c3ccc(F)cc3)c(Oc3ccc(F)cc3)sc2c1
inhibition (MCF7:5C [12]): inactive
inhibition at 0.1 µM [3]: 86.6%
EC50 (Estrogen receptor [1]; read-out: EC50): 36.8 nM
inhibition (MCF7:5C [11]): inactive
Activity [8]: Non-toxic
